# Measurements as given in PMC4894846 (Nature cell biology, 2014).
# “And” between values parts separate entries of the source, which are not always exact repeats. Identical values can stand only once.
# Assays:
# [1] = tested on: Pfa1 cells; test: Cell death elicited by ferroptosis-inducing agents; format: cell-based, mouse; conditions: for Induction of cell death through GSH depletion: Pfa1 cells; for Prevention of cell death elicited by FINs: erastin 2.5 μM, BSO 20 μM, RSL3 20 nM, DFO 10 μM, Fer1 0.1 μM, αToc 1 μM, Nec1 20 μM, Z-VAD-FMK 50 μM
# [2] = tested on: TAM-inducible Gpx4−/− cells (Pfa1); test: Rescue of cell death induced by TAM-inducible Gpx4 deletion in Pfa1 cells; format: cell-based, mouse; conditions: 1 μM TAM, viability 72 h after knockout induction
# [3] = tested on: Gpx4−/− cells; test: Lipid peroxidation in Gpx4−/− cells; format: cell-based, mouse; conditions: 48 h after knockout induction; Liproxstatin-1 50 nM
# Method in brief: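 Gpx4 loss is induced in TAM-inducible Pfa1 cells grown in dishes in DMEM with 10% FBS. Test compound is present during induction. At 48 h after knockout induction, cells are washed, stained with BODIPY 581/591 C11 for 1 h, and probe oxidation is measured by flow cytometry.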
# [4] = tested on: HepG2 cells; test: Cytotoxicity in HepG2 cells; format: cell-based; conditions: 72 h incubation
# Method in brief: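 Cells are incubated with increasing concentrations of the test compound for 72 h. Viability is then read with the AquaBluer live-cell indicator. TC50 is derived by curve fitting.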
# [5] = target: hERG channel (Homo sapiens, UniProt Q12809); test: hERG patch clamp assay; format: cell-based; conditions: read-out: hERG patch clamp assay IC50
# Sequence of hERG channel (Q12809 whole entry): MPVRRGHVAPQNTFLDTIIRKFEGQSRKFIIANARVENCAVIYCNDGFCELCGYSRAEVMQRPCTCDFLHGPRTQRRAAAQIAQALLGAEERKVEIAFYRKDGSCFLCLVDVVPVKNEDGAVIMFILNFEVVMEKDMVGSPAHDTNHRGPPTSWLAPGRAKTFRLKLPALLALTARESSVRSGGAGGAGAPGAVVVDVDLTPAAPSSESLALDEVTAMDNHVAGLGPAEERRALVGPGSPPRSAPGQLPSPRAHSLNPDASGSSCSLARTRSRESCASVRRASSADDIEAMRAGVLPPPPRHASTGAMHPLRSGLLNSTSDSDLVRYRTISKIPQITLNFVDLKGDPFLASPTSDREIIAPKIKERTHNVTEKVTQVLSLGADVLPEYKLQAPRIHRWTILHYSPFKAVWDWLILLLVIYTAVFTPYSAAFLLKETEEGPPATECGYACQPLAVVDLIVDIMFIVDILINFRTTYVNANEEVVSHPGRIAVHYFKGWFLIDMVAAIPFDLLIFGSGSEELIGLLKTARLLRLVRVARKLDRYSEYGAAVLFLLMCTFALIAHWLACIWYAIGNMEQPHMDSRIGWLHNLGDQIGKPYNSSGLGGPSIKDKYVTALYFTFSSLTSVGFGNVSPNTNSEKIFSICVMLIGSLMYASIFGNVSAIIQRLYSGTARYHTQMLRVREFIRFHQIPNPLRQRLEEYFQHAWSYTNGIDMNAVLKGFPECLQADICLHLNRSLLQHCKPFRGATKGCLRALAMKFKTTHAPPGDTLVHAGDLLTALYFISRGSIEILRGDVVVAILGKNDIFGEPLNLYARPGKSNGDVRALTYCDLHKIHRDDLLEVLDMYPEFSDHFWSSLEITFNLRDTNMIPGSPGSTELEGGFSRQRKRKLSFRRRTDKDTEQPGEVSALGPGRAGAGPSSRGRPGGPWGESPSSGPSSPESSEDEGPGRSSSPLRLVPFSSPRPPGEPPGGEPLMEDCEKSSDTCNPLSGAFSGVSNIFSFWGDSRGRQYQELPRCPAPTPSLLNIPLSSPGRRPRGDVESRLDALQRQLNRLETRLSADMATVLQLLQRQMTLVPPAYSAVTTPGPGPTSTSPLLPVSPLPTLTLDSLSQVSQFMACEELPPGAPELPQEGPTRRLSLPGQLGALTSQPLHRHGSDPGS
# [6] = target: CYP450 2C9 (Homo sapiens, UniProt P11712); test: CYP450 inhibition 2C9; format: in vitro ADME; conditions: read-out: CYP450 inhibition 2C9 IC50
# Sequence of CYP450 2C9 (P11712 whole entry): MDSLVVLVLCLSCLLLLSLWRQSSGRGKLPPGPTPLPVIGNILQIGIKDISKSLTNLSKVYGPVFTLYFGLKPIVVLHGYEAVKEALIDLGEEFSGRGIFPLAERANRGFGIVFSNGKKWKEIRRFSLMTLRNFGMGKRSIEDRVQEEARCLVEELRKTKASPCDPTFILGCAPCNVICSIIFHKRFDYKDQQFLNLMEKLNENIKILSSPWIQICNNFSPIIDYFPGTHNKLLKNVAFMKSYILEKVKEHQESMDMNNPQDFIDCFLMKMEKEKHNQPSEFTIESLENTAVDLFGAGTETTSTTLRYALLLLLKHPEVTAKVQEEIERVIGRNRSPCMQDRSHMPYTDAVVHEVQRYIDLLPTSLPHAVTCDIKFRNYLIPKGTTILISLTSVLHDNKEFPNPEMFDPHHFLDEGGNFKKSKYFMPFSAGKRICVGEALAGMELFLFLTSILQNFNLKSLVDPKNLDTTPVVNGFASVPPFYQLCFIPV
# [7] = target: CYP450 2D6 (Homo sapiens, UniProt P10635); test: CYP450 inhibition 2D6; format: in vitro ADME; conditions: read-out: CYP450 inhibition 2D6 IC50
# Sequence of CYP450 2D6 (P10635 whole entry): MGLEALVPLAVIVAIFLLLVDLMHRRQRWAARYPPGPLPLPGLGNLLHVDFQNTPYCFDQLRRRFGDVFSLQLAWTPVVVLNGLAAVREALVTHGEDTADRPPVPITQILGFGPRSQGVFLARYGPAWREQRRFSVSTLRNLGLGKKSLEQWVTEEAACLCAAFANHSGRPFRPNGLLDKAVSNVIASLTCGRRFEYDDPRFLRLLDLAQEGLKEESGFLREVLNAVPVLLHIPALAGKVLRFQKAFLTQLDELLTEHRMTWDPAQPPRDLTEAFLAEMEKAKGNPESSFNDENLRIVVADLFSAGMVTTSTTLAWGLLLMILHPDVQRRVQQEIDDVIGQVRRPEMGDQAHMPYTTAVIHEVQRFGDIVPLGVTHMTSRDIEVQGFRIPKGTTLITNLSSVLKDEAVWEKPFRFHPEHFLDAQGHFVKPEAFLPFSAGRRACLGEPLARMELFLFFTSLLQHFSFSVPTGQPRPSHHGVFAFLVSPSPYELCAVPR
# [8] = target: CYP450 3A4 (Homo sapiens, UniProt P08684); test: CYP450 inhibition 3A4; format: in vitro ADME; conditions: read-out: CYP450 inhibition 3A4 IC50
# Sequence of CYP450 3A4 (P08684 whole entry): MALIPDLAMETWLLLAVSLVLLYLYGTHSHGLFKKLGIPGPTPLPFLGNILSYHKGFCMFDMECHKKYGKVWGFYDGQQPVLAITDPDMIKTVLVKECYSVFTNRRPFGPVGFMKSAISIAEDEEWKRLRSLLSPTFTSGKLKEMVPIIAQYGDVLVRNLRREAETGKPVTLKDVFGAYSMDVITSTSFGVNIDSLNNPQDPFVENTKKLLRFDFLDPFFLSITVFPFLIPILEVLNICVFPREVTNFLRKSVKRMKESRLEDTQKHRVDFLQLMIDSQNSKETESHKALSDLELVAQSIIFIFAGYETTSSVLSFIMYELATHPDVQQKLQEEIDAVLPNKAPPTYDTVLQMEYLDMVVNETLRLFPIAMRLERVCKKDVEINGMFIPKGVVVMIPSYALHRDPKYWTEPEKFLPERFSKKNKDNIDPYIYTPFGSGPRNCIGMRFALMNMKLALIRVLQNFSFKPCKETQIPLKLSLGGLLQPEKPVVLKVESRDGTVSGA
# [9] = tested on: CYP450 1A; test: CYP450 inhibition 1A; format: in vitro ADME; conditions: read-out: CYP450 inhibition 1A IC50
# [10] = target: CYP450 2C19 (Homo sapiens, UniProt P33261); test: CYP450 inhibition 2C19; format: in vitro ADME; conditions: read-out: CYP450 inhibition 2C19 IC50
# Sequence of CYP450 2C19 (P33261 whole entry): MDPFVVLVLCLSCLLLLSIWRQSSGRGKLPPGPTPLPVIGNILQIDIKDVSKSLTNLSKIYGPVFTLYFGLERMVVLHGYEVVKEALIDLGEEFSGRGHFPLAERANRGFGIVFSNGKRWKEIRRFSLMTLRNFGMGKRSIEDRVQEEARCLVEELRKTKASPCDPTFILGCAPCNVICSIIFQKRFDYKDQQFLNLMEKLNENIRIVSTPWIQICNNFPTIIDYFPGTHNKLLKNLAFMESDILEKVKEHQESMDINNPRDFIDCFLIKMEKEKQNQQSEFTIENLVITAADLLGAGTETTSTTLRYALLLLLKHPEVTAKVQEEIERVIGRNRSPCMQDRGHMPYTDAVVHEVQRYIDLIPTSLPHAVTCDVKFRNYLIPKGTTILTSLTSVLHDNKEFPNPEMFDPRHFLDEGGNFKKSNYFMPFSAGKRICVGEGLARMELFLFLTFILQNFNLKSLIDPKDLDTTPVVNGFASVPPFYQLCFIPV
# [11] = Mouse pharmacokinetics; format: in vivo
# [12] = tested on: L929 cells; test: TNFα/Z-VAD-FMK-induced necroptosis in L929 cells; format: cell-based; conditions: Liproxstatin-1 1 μM; TNFα 5 ng ml^−1 + Z-VAD-FMK 50 μM; 8 h
# [13] = tested on: Pfa1 cells; test: Cell death induced by staurosporine and H2O2; format: cell-based, mouse; conditions: Liproxstatin-1 200 nM; staurosporine 0.2 μM, H2O2 200 μM; 24 h
# Method in brief: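 Gpx4-proficient (non-induced) Pfa1 mouse cells, kept in DMEM with 10% FBS. The test compound is given together with the death trigger: BSO 10 μM, erastin 1 μM or RSL3 0.5 μM, or staurosporine 0.2 μM or H2O2 200 μM. Viability is read 24 h after treatment. Mean ± s.d. of n = 3 wells; representative of at least four independent experiments.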
# [14] = tested on: primary human renal proximal tubule epithelial cells (HRPTEpiCs); test: Viability of HRPTEpiCs treated with RSL3; format: cell-based; conditions: 24 h
# Method in brief: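 Primary human renal proximal tubule epithelial cells, cultured per supplier recommendations. Cells are exposed to RSL3 with or without test compound, and viability is read by AquaBluer 24 h after treatment. Mean ± s.d. of n = 3 wells; representative of three independent experiments.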
# [15] = tested on: HRPTEpiCs; test: RSL3-induced lipid oxidation in HRPTEpiCs; format: cell-based, human; conditions: RSL3 0.2 μM; 24 h
# Method in brief: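 Primary human renal proximal tubule epithelial cells, cultured per supplier recommendations. Cells are treated with RSL3 (0.2 μM) with or without test compound. After 24 h, cells are stained with BODIPY 581/591 C11 for 1 h and lipid oxidation is measured by flow cytometry. Representative of four independent experiments.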
# [16] = tested on: CreERT2;Gpx4fl/fl mice; test: In vivo rescue of TAM-induced CreERT2; set-up: species or system mouse; conditions: 10 mg kg^−1 i.p. daily
# Method in brief: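 CreERT2;Gpx4fl/fl mice receive 0.5 mg TAM in Miglyol on days 1 and 3. From day 4, the test compound (10 mg kg−1) or vehicle (1% DMSO in PBS) is given i.p. once daily, with injections and scoring blinded. Survival is compared by log-rank/Gehan–Breslow–Wilcoxon tests (n = 12 vehicle, n = 13 treated; run twice). Kidney TUNEL+ cells are counted 9 days after TAM.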
# [17] = tested on: C57BL/6J mice; test: Hepatic ischaemia/reperfusion injury model; format: in vivo, mouse; conditions: 90 min ischaemia, 24 h reperfusion
# Method in brief: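 Male C57BL/6J mice, 8–10 weeks old, 22–24 g, randomised; operators blinded. Under xylazine/ketamine, an atraumatic clip is placed across the portal vein, hepatic artery and bile duct above the right lateral lobe branch. Reperfusion follows 90 min of ischaemia. At 24 h, serum ALT/AST is measured and necrotic area is scored (n = 17 and n = 5). Mean ± s.e.m.; one-way ANOVA with Dunnett's post-test.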
# [18] = tested on: PZL cells (CreERT2;Gpx4fl/fl/Alox15−/−); test: Cell death on TAM-induced Gpx4 deficiency in PZL cells; format: cell-based, mouse
# [19] = tested on: Rip1−/− cells; test: FIN/RSL3-induced ferroptosis in Rip1−/− cells; format: cell-based; conditions: RSL3 1 μM; 6 h pre-treatment; viability at 24 h
smiles,measurement,setting,value
"CCCCS(=N)(=O)CCC(N)C(=O)O [BSO, L-buthionine sulphoximine]",Induction of cell death through GSH depletion,[1],efficiently triggered rapid cell death
CC(=O)N(O)C/C=C/c1cccc(Oc2ccccc2)c1 [BWA4C],Rescue of cell death in response to Gpx4 deletion,[2],prevented cell death
"CC(=O)N(O)CCCCCNC(=O)CCC(=O)N(O)CCCCCNC(=O)CCC(=O)N(O)CCCCCN [DFO, deferoxamine]",Rescue of cell death in response to Gpx4 deletion,[2],cell death could also be inhibited
same,Prevention of cell death elicited by FINs,[1]; 24 h,can be prevented
same,Effect on lipid peroxidation (BODIPY 581/591 C11 oxidation),[3],could be ameliorated
"CCOC(=O)c1ccc(NC2CCCCC2)c(N)c1 [Fer1, ferrostatin-1]",Rescue of cell death in response to Gpx4 deletion,[2],rescued Gpx4^−/− cells from cell death
same,Prevention of cell death elicited by FINs,[1]; 24 h,can be prevented
same,Effect on lipid peroxidation (BODIPY 581/591 C11 oxidation),[3],could be ameliorated
Clc1cccc(CN=C2Nc3ccccc3NC23CCNCC3)c1 [Liproxstatin-1],Cytotoxicity in HepG2 cells TC50,[4],6 µM
same,IC50,[5],> 25 µM
same,IC50,[6],> 25 µM
same,IC50,[7],4.1 µM
same,IC50,[8],> 25 µM
same,IC50,[9],> 25 µM
same,IC50,[10],> 25 µM
same,Bioavailability,[11],52%
same,C,[11]; i.v. 1 mg kg^−1,0.4 µg/mL
same,MRTINF (mean residence time extrapolated to infinity),[11]; i.v. 1 mg kg^−1,4.9 h
same,Total Cl,[11]; i.v. 1 mg kg^−1,128 ml h^−1 and 66 ml min^−1 kg^−1
same,V,[11]; i.v. 1 mg kg^−1,849 mL
same,Vss,[11]; i.v. 1 mg kg^−1,629 mL
same,t1/2,[11]; i.v. 1 mg kg^−1,4.6 h
same,Cmax,[11]; p.o. 5 mg kg^−1,80 ng/mL
same,Tmax,[11]; p.o. 5 mg kg^−1,2 h
same,Rescue of cell death in response to Gpx4 deletion,[2],inhibit ferroptosis in the low nanomolar range
same,Protection against FINs,"[1]; Liproxstatin-1 200 nM, BSO 10 μM, erastin 1 μM, RSL3 0.5 μM, 24 h",protects against FINs
same,Effect on lipid peroxidation (BODIPY 581/591 C11 oxidation),[3],completely prevents lipid peroxidation
same,Effect on necroptosis,[12],does not prevent necroptosis
same,Rescue of cell death induced by staurosporine and H2O2,[13],fails to rescue cell death
same,Protection from RSL3-induced cell death,[14]; Liproxstatin-1 100 nM,able to protect
same,Effect on RSL3-induced BODIPY 581/591 C11 oxidation,[15],could be blocked
same,Median survival,"[16]; vehicle-treated 11 days, P <0.0001",14 days
same,TUNEL+ cells in kidney compared with vehicle,[16]; day 9 after TAM treatment,strongly reduced number of TUNEL+ cells
same,"Tissue injury (AST/ALT, necrotic area)",[17],mitigated tissue injury
CCCCCCCCCCCCCCCCOCC(COCC(F)(F)F)OP(=O)(O)OC (stereo not drawn) [MJ33],Rescue of cell death in response to Gpx4 deletion,[2],prevented cell death
CC(C)c1ccc2c(c1)c(SC(C)(C)C)c(CC(C)(C)C(=O)O)n2Cc1ccc(Cl)cc1 [MK886],Rescue of cell death in response to Gpx4 deletion,[2],prevented cell death
"CC(=O)N[C@@H](CS)C(=O)O [NAC, N-acetylcysteine]",Rescue of cell death of PZL cells on Gpx4 deficiency,[18],could not be rescued
"CN1C(=O)C(Cc2c[nH]c3ccccc23)NC1=S (stereo not drawn) [Nec1, necrostatin-1]",Rescue of cell death in response to Gpx4 deletion,[2],rescued Gpx4^−/− cells from cell death
same,Prevention of cell death elicited by FINs,[1]; 24 h,can be prevented
same,Prevention of ferroptosis in Rip1−/− cells,[19],ferroptosis could be prevented
CN1C(=O)NC(Cc2c[nH]c3c(Cl)cccc23)C1=O (stereo not drawn) [Nec1s],Rescue of cell death in response to Gpx4 deletion,[2],did not protect
c1ccc2c(c1)SCc1c-2[nH]c2ccccc12 [PD146176],Rescue of cell death in response to Gpx4 deletion,[2],prevented cell death
"COC(=O)c1ccc([C@@H]2c3[nH]c4ccccc4c3C[C@@H](C(=O)OC)N2C(=O)CCl)cc1 [RSL3, (1S, 3R)-RSL3, reference compound]",Induction of cell death in HRPTEpiCs,[14],efficiently triggered cell death
CCOc1ccccc1-n1c(C(C)N2CCN(C(=O)COc3ccc(Cl)cc3)CC2)nc2ccccc2c1=O (stereo not drawn) [erastin],Induction of cell death through GSH depletion,[1],efficiently triggered rapid cell death
CC(c1cc2ccccc2s1)N(O)C(N)=O (stereo not drawn) [zileuton],Rescue of cell death in response to Gpx4 deletion,[2],prevented cell death
"Cc1c(C)c2c(c(C)c1O)CC[C@@](C)(CCC[C@H](C)CCC[C@H](C)CCCC(C)C)O2 [αToc, α-tocopherol]",Rescue of cell death in response to Gpx4 deletion,[2],cell death could also be inhibited
same,Prevention of cell death elicited by FINs,[1]; 24 h,can be prevented
same,Rescue of cell death of PZL cells on Gpx4 deficiency,[18],rescued
